Measured values published in ChEMBL document CHEMBL1141391 (J Med Chem, 2007).

Assays:
[1] = tested on: 1A9; test: Inhibition of growth in 1A9 cell line after 72 hrs; type: functional, cell-based; conditions: Homo sapiens, 1A9, 72 h
[2] = Inhibition of growth in epothilone A resistant 1A9-A8 T-beta-274I mutant cell line after 72 hrs by SRB assay; type: functional, cell-based; conditions: Homo sapiens, 1A9, 72 h
[3] = tested on: 1A9; test: Relative resistance, IC50 for 1A9-A8 A8 T-beta-274I mutant/IC50 for 1A9; type: functional, Homo sapiens
[4] = tested on: 1A9/ptx-10; test: Inhibition of growth in paclitaxel resistant 1A9-PTX10 F-beta-270V mutant cell line after 72 hrs by SRB assay; type: functional, cell-based; conditions: Homo sapiens, 1A9/ptx-10, 72 h
[5] = tested on: A2780; test: Cytotoxicity against A2780 cell line; type: cell-based; conditions: Homo sapiens
[6] = tested on: 1A9/ptx-10; test: Relative resistance, IC50 for 1A9-PTX10 F-beta-270V mutant/IC50 for 1A9; type: functional, Homo sapiens
[7] = molecular target: Tubulin (Homo sapiens) (UniProt P68371+Q9H4B7+P0DPH7+P68366+Q13509+Q71U36+P04350+Q3ZCM7+P07437+P68363+Q9BQE3+Q6PEY2+Q13885+Q9BVA1+Q9BUF5); test: Induction of GTP-tubulin polymerization; type: protein-complex assay
Method in brief: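 ED50 for induction of tubulin assembly, read by light scattering at 350 nm or by fluorescence in a 96-well format. GTP-tubulin was used unless otherwise stated. Some samples were run with GDP-tubulin and normalized to the GTP-tubulin scale. Some values are single determinations.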

[8] = tested on: PC-3; test: Cytotoxicity against PC3 cell line by MTT assay; type: cell-based; conditions: Homo sapiens

Row | SMILES | IC50 [1] [nM] | IC50 [2] [nM] | Ratio IC50 [3] | IC50 [4] [nM] | IC50 [5] [nM] | Ratio IC50 [6] | ED50 [7] [nM] | IC50 [8] [nM]
1 | CC(=O)O[C@H]1C(=O)[C@]2(C)C(O)C[C@H]3OC[C@]34OC(=O)/C=C\Cc3ccccc3[C@H](NC(=O)c3ccccc3)[C@@H](O)C(=O)O[C@H]3C[C@@](O)([C@@H](OC(=O)c5ccccc5)[C@H]42)C(C)(C)C1=C3C (stereo not given in full) | 0.32 | 0.27 | 0.84 | 0.13 | 0.3 | 1.8 | 300 | 2.5
2 | C=CCCC(=O)O[C@@]12CO[C@@H]1C[C@H](O)[C@@]1(C)C(=O)[C@H](OC(C)=O)C3=C(C)[C@@H](OC(=O)[C@H](O)[C@@H](NC(=O)c4ccccc4)c4ccccc4OCC=C)C[C@@](O)([C@@H](OC(=O)c4ccccc4)[C@H]21)C3(C)C | 1.8 | 148 | 82 | 65 | 770 | 18 | 420 | 128
3 | CC(=O)O[C@H]1C(=O)[C@@]2(C)[C@@H]3[C@H](OC(=O)c4ccccc4)[C@]4(O)C[C@H](OC(=O)[C@H](O)[C@@H](NC(=O)c5ccccc5)c5cccc(c5)/C=C/CCC(=O)O[C@]35CO[C@@H]5C[C@@H]2O)C(C)=C1C4(C)C | 12.9 | > 300 | >23 | 157 | 680 | 21 | 1600 | 34
4 | CC(=O)O[C@H]1C(=O)[C@@]2(C)[C@@H]3[C@H](OC(=O)c4ccccc4)[C@]4(O)C[C@H](OC(=O)[C@H](O)[C@@H](NC(=O)c5ccccc5)c5ccccc5OCC/C=C/C(=O)O[C@]35CO[C@@H]5C[C@@H]2O)C(C)=C1C4(C)C | 12.2 | 46.4 | 3.8 | 157 | 20 | 9.2 | 670 | 16
5 | C=CCCC(=O)O[C@@]12CO[C@@H]1C[C@H](O)[C@@]1(C)C(=O)[C@H](OC(C)=O)C3=C(C)[C@@H](OC(=O)[C@H](O)[C@@H](NC(=O)c4ccccc4)c4cccc(C=C)c4)C[C@@](O)([C@@H](OC(=O)c4ccccc4)[C@H]21)C3(C)C | 13.7 | 137 | 10 | 42 | 350 | 5.5 | 490 | 55
6 | CC(=O)O[C@H]1C(=O)[C@@]2(C)[C@@H]3[C@H](OC(=O)c4ccccc4)[C@]4(O)C[C@H](OC(=O)[C@H](O)[C@@H](NC(=O)c5ccccc5)c5ccccc5CCCC(=O)O[C@]35CO[C@@H]5C[C@@H]2O)C(C)=C1C4(C)C | 0.07 | 0.44 | 6.3 | 1.03 | 0.5 | 12 | 210 | 2.4
7 | CC(=O)O[C@H]1C(=O)[C@@]2(C)[C@@H]3[C@H](OC(=O)c4ccccc4)[C@]4(O)C[C@H](OC(=O)[C@H](O)[C@@H](NC(=O)c5ccccc5)c5ccccc5OC/C=C\C(=O)O[C@]35CO[C@@H]5C[C@@H]2O)C(C)=C1C4(C)C | 7 | 26.5 | 3.8 | 126 | 14.5 | 17 | 280 | 15
8 | CC(=O)O[C@H]1C(=O)[C@@]2(C)[C@@H]3[C@H](OC(=O)c4ccccc4)[C@]4(O)C[C@H](OC(=O)[C@H](O)[C@@H](NC(=O)c5ccccc5)c5ccccc5OCCCC(=O)O[C@]35CO[C@@H]5C[C@@H]2O)C(C)=C1C4(C)C | 18.9 | 66.5 | 3.5 | 35.9 | 18.5 | 1.8 | 830 | 50
9 | CC(=O)O[C@H]1C(=O)[C@@]2(C)[C@@H]3[C@H](OC(=O)c4ccccc4)[C@]4(O)C[C@H](OC(=O)[C@H](O)[C@@H](NC(=O)c5ccccc5)c5cccc(c5)OC/C=C/CCC(=O)O[C@]35CO[C@@H]5C[C@@H]2O)C(C)=C1C4(C)C | 24.6 | > 300 | >12 | 196 | 650 | 6.3 |  | 
